# TDP2 inh: blocks human TDP2 phosphodiesterase activity; recombinant TDP2, T5PNP hydrolysis, p-nitrophenol absorbance 415 nm; inhibition, % at 12.8 µM; 370,000 compounds, 0.34% hits; AID 720702;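 active = inhibition above the mean of all tested compounds plus 3 SD, set per campaign, cut at about 25% in these data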;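 also: 0% = DMSO with enzyme and 100% = buffer with substrate but no TDP2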
#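 Assay system: Recombinant human TDP2 | Quantity: 120 nM TDP2 per well | Incubation: 2 h at 37 °C | Signal: Epi absorbance | Evaluation: Percent inhibition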
# PAD4 FP inh: blocks human protein arginine deiminase 4; AID 485272; recombinant PAD4, RCA probe fluorescence polarization; 330,000 compounds, 0.41% hits; Q9UM07; inhibition, % at 6.36 µM;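 active = percent inhibition above a cutoff equal to the mean of all tested compounds plus 3 SD, cut at about 15% in these data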;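 also: 0% = PAD4 with RCA probe and DMSO and 100% = probe without PAD4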
# E coli Lon inh: inhibits E. coli Lon protease; purified E. coli Lon protease, fluorescence polarization; 360,000 compounds, 0.42% hits; inhibition, % at 7.94 µM; in the data active = inhibition above about 13%, passing the limit was not always enough;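 also: 0% = enzyme with probe and DMSO and 100% = no enzyme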
# PRMT1 FP inh: PRMT1 (human) inhibition, primary screen. recombinant PRMT1, activity-based probe fluorescence polarization. inhibition, % at 2.79 µM. 370,000 compounds, 1.3% hits;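 active = inhibition above about 21% made by adding two undisclosed values, limit read from the data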
# GSTO1 counter: blocks human GSTO1 in RBBP9 counter-screen; recombinant GSTO1, activity-based probe fluorescence polarization; inhibition, % at 5.96 µM; 300,000 compounds, 1.1% hits; AID 1974;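 active = inhibition above the campaign mean inhibition plus 3 SD, cut at about 35% in these data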;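 also: 0% = GSTO1-1 with DMSO and 100% = wells lacking GSTO1-1 enzyme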
# Target sequence (P78417 whole entry, looked up): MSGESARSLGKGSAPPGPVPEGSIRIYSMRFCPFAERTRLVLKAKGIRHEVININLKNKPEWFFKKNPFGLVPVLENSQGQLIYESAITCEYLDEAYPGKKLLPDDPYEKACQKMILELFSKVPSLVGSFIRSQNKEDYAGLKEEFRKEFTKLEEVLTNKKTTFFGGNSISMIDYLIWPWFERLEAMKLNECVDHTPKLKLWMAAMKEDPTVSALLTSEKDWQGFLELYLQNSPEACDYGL
# PRMT1 confirm: confirmation of human PRMT1 inhibitors; AID 687036; inhibition, % at 2.79 µM; 3,300 compounds, 42% hits; shares compounds with PRMT1 FP inh; recombinant His-PRMT1, activity-based probe fluorescence polarization;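 active = mean inhibition across replicates above the hit cutoff derived for the earlier primary screen, cut at about 22% in these data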
# An asterisk follows results filed as active; · = no result given. An excerpt weighted towards active compounds, which were near 2.5% of everything screened.
SMILES,TDP2 inh,PAD4 FP inh,E coli Lon inh,PRMT1 FP inh,GSTO1 counter,PRMT1 confirm
COc1cccc(C2Nc3c(F)cc(Br)cc3C3C=CCC32)c1OC (centres undefined),9,-2,-16,-3,3,·
CCNc1ccc(Br)cc(C(=O)/C=C/c2ccccc2Cl)c1=O,8,0,-4,33*,30,18
O=C1CC(N2CCC(c3nc4ccccc4[nH]3)CC2)C(=O)N1c1cccc(F)c1 (centres undefined),-12,-7,-5,43*,-5,9
CC1=C(C(=O)O)N2C(=O)C(NC(=O)c3nn(C)cc3Cl)C2SC1 (centres undefined),0,-1,0,6,-5,·
Cc1ccccc1CN1CCCCC(NC(=O)Nc2ccccc2)C1=O (centres undefined),6,·,·,1,·,·
Fc1ccc(-c2cc(-c3nnc4sc(-c5cccs5)nn34)[nH]n2)cc1,0,·,·,2,·,·
O=C1/C(=C\c2cccc(O)c2O)SC(=S)N1Cc1ccccc1,-19,9,1,94*,27,14
c1ccc(-c2csc(Nc3ccc4c(c3)OCO4)n2)cc1,2,·,4,2,·,·
CCOC(=O)[C@]12CCCC=C1N(Cc1ccc(OC)cc1)C(=O)[C@@H]2CC(=O)NCc1ccc(C)o1,-12,·,·,-6,·,·
CCNC(=O)C1(C)CCCN(C(=O)COCc2ccccc2)C1 (centres undefined),3,·,-4,1,·,·
COc1ccc(C2(O)CN(c3ccc(C)cc3)C3=[N+]2CCCC3)cc1 (centres undefined),-13,-2,-4,-1,2,·
COc1ccccc1N1CCN(N=Cc2ccccc2Br)CC1,0,·,·,-1,·,·
Nc1ccccc1SC(CC(=O)c1ccccc1)c1cccc([N+](=O)[O-])c1 (centres undefined),2,·,-7,86*,·,57*
CSc1ccc(C(=S)N2CCN(Cc3ccccc3)CC2)cc1,-3,-2,-6,32*,-4,38*
CCOC(=O)C1=C(C)Nc2nc(=S)[nH]n2C1c1ccc(Cl)cc1 (centres undefined),0,·,2,29*,·,25*
Cc1cccc(N(CC(=O)NCC2CCCO2)C(=O)CNS(=O)(=O)c2ccc(Cl)cc2)c1 (centres undefined),-17,-6,1,-1,1,·
Cc1ccc(S(=O)(=O)NC(Cc2ccccc2)C(=O)NN)cc1 (centres undefined),-14,2,3,2,6,·
COc1ccc(N2CSC3=C(C#N)C(c4cccc(OC)c4OC)CC(=O)N3C2)cc1 (centres undefined),-8,-3,-11,41*,3,68*
CN1C(=O)CC(N2CCC(C(N)=O)(N3CCCCC3)CC2)C1=O (centres undefined),-3,-1,-6,4,0,·
COC(=O)[C@@]1(C)[C@H]2C(=O)N(C)C(=O)[C@H]2[C@H]2CN=C(SCC(=O)c3ccccc3)N21,-12,-1,-3,76*,·,80*
O=C1C=CC(=O)N1c1ccc2c(c1)Cc1cc(F)ccc1-2,11,·,3,87*,·,83*
O=C1CSC(=NC(=O)c2ccccc2)N1,2,-5,-6,78*,-4,15
CCCCCCCCN1C(=O)[C@@H](CC(=O)N2CCSCC2)C[C@@]2(C(=O)OC)C1=C[C@H](C(C)C)O[C@@H]2C1CC1,-11,·,·,1,·,·
O=C1c2ccccc2C(=O)N1c1ccc(Cl)cc1,·,1,·,·,-1,·
COC(=O)C[C@@H]1CC[C@@H]2[C@H](COc3ccc(NC(=O)Nc4c(C)noc4C)cc3C(=O)N2C)O1,8,·,·,0,·,·
SMILES,TDP2 inh,PAD4 FP inh,E coli Lon inh,PRMT1 FP inh,GSTO1 counter,PRMT1 confirm
O=C(Nc1ccc(F)cc1)c1nc(S(=O)(=O)Cc2ccccc2)ncc1Cl,-3,-1,-3,39*,-16,18
CC1CC1C(=O)Nc1nc(-c2cccs2)c(-c2cccs2)s1 (centres undefined),0,3,-4,27*,4,9
Cc1ccc(N2C(=O)CC(Sc3cccs3)C2=O)cc1 (centres undefined),-7,15,2,66*,-5,51*
COc1ccc(OC)c(NC(=O)COC(=O)CCc2ccc(S(=O)(=O)N3CCOCC3)cc2)c1,2,-2,-1,-1,·,·
CN(C)CCC(=O)c1ccc2c(c1)OCO2,9,-3,-15,36*,-7,18
CC(C)N(C(=O)c1nn(C)c2c1CSc1ccccc1-2)C1CCCCC1,-9,-5,7,39*,1,14
Oc1c(CN2CCOCC2)cc(CN2CCOCC2)c(O)c1CN1CCOCC1,-2,·,-7,72*,·,77*
Cc1ccc(CNC(=O)COC(=O)c2cccc(S(=O)(=O)N3CCCCC3)c2)cc1,0,-2,-6,86*,·,0
CC(C)(C)C(=O)OCOP(=O)(COCCn1cnc2c(N)ncnc21)OCOC(=O)C(C)(C)C,-5,·,·,-5,·,·
O=C1OC(c2ccccc2)=N/C1=C\C=C\c1ccco1,7,-1,-10,26*,11,7
CCc1nc2ccc(C(=O)NCCc3ccco3)cc2nc1CC,·,-3,-16,·,3,·
Cc1cc(C)nc(S/C=C/C(=O)c2ccccc2F)n1,-5,-1,-4,25*,12,19
CNc1ccc(Br)cc(C(=O)/C=C/c2cccc(Cl)c2Cl)c1=O,-8,·,-29,25*,·,13
Cc1cc2cc(C(c3nnnn3Cc3ccco3)N3CCc4ccccc4C3)c(=O)[nH]c2cc1C (centres undefined),-3,-8,-11,69*,-2,66*
COc1ccc(-c2nnc3sc(-c4ccccn4)nn23)cc1,·,-5,·,·,-3,·
O=C(O)/C=C\c1cccc(-n2nnnc2SCc2ccccc2F)c1,9,0,-10,0,3,·
CCOC(=O)c1cc(-c2ccc(F)cc2)n(CC(=O)NCc2cccnc2)c1C,2,0,5,28*,0,7
CC(C)Nc1nc(NCCN2CCNC2=O)c2sccc2n1,1,·,7,40*,·,-6
O=C(Nc1ccc2c(c1)Cc1ccccc1-2)NC1CCCCN(Cc2cccc(Cl)c2)C1=O (centres undefined),5,·,·,-3,·,·
CC(=O)Nc1c(-c2ccc(C)cc2)nc2ncccn12,2,·,·,0,·,·
